Source: ChEMBL document CHEMBL4699656, “Synthesis and structure-activity relationship of coumarins as potent Mcl-1 inhibitors for cancer treatment” (Bioorg Med Chem, 2021)

Target: Induced myeloid leukemia cell differentiation protein Mcl-1 (Homo sapiens, UniProt Q07820)
Experiment: Displacement of FAM-Bid peptide from recombinant N-terminal His6x-tagged human Mcl-1 expressed in Escherichia coli BL21 (DE3) incubated for 30 mins by fluorescence polarization assay

Chain of Induced myeloid leukemia cell differentiation protein Mcl-1 (Q07820 whole entry): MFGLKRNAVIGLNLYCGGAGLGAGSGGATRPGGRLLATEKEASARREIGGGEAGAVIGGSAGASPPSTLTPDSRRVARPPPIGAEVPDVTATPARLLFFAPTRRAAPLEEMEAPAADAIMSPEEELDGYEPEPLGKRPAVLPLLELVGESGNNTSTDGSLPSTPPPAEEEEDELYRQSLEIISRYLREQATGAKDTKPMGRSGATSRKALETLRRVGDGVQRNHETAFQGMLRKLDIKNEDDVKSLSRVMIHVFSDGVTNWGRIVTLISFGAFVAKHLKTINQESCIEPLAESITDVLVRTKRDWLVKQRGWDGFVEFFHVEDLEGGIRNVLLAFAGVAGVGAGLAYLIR

| IC50 | Ki | Structure (SMILES) |
| --- | --- | --- |
| 33.7 µM | 9.36 µM | O=C(O)Cc1cc(=O)oc2cc(O)c(O)cc12 |
| 3.27 µM | 0.65 µM | O=c1cc(-c2ccccc2)c2cc(O)c(O)cc2o1 |
| 28.6 µM | 5.26 µM | Cc1cc(=O)oc2cc(O)c(Cl)cc12 |
| 18.6 µM | 3.19 µM | O=c1cc(CCl)c2ccc(O)c(O)c2o1 |
| 26.3 µM | 10.8 µM | Cc1cc(=O)oc2c([N+](=O)[O-])c(O)ccc12 |
| 32.2 µM | 5.67 µM | O=c1cc(CO)c2ccc(O)c(O)c2o1 |
| 7.39 µM | 1.46 µM | Cc1cc(=O)oc2c(CN(C)C)c(O)c(O)cc12 |
| 30.6 µM | 6.59 µM | COc1ccc2c(CCl)cc(=O)oc2c1O |
| 21.8 µM | 4.81 µM | O=c1ccc2cc(O)c(O)c(CN3CCC(O)CC3)c2o1 |
| 32.9 µM | 7.15 µM | COc1ccc2c(CO)cc(=O)oc2c1O |
| 4.01 µM | 0.76 µM | O=c1cc(CO)c2cc(O)c(O)cc2o1 |
| 53.6 µM | 11.5 µM | CN(C)Cc1c(O)c(O)cc2ccc(=O)oc12 |
| 16.9 µM | 7.02 µM | COc1ccc2ccc(=O)oc2c1O |
| 34.6 µM | 9.17 µM | [N-]=[N+]=NCc1cc(=O)oc2cc(O)c(O)cc12 |
| 16.9 µM | 2.39 µM | COc1ccc2c(C)cc(=O)oc2c1O |
| 11.3 µM | 2.54 µM | Cc1cc(=O)oc2c(CN3CCCC3)c(O)c(O)cc12 |
| 59.2 µM | 21.3 µM | Cc1cc(=O)oc2c(CN3CCC(O)CC3)c(O)c(O)cc12 |

| IC50 | Ki | Structure (SMILES) |
| --- | --- | --- |
| 19.9 µM | 4.79 µM | CN(C)Cc1c(O)c(O)cc2oc(=O)ccc12 |
| 14.7 µM | 2.77 µM | O=c1ccc2c(CN3CCC(O)CC3)c(O)c(O)cc2o1 |
| 1.21 µM | 0.21 µM | O=c1cc(C(F)(F)F)c2cc(O)c(O)cc2o1 |
| 5.82 µM | 1.04 µM | O=c1cc(CCl)c2cc(O)c(O)cc2o1 |
| 30.9 µM | 5.47 µM | CCc1cc2c(C)cc(=O)oc2cc1O |
| 11.2 µM | 2.11 µM | Cc1cc(=O)oc2c(O)c(O)ccc12 [4-METHYLDAPHNETIN] |
| 6.28 µM | 1.19 µM | Cc1cc(=O)oc2cc(O)c(O)cc12 [4-METHYLESCULETIN] |
| 83.7 µM | 23.9 µM | O=c1ccc2cc(O)ccc2o1 [6-HYDROXYCOUMARIN] |
| 24.4 µM | 4.06 µM | O=c1ccc2ccccc2o1 [COUMARIN] |
| 11.8 µM | 1.75 µM | O=c1ccc2ccc(O)c(O)c2o1 [DAPHNETIN] |
| 8.77 µM | 1.49 µM | O=c1ccc2cc(O)c(O)cc2o1 [ESCULETIN] |
| 32.1 µM | 5.51 µM | COc1cc2ccc(=O)oc2c(O)c1O [FRAXETIN] |
| 104 µM | 22.1 µM | Cc1cc(=O)oc2cc(O)ccc12 [HYMECROMONE] |
| 51.5 µM | 15.9 µM | COc1cc2oc(=O)ccc2cc1O [ISOSCOPOLETIN] |
| 25.1 µM | 9.54 µM | COc1cc2ccc(=O)oc2cc1OC [SCOPARONE] |
| 22.6 µM | 13.4 µM | COc1cc2ccc(=O)oc2cc1O [SCOPOLETIN] |
| 21 µM | 3.81 µM | O=c1ccc2ccc(O)cc2o1 [UMBELLIFERONE] |

| Structure (SMILES) | IC50 | Ki |
| --- | --- | --- |
| COc1cc2cc([N+](=O)[O-])c(=O)oc2c([N+](=O)[O-])c1OC | 12.2 µM | 2.19 µM |

Tested on: A549
Experiment: Potentiation of taxol-induced cytotoxicity against human A549 cells assessed as fold reduction in taxol IC50 for inhibition of cell viability measured after 48 hrs by SRB assay
Type: functional
Procedure, shortened: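 A549 cells in RPMI1640 with 10% FBS at 37°C, 5% CO2. Seeded at 6.5 × 10^3 cells/well and allowed to adhere 24 h. Then exposed 48 h to taxol alone or combined with the Mcl-1 inhibitor (0.0001–100 μM). TCA fixation at 4°C, SRB staining, and Tris-solubilized dye read at 570 nm. Growth inhibition taken relative to control. IC50 reported as mean of triplicates.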

| Structure (SMILES) | fold change (FC) |
| --- | --- |
| O=c1cc(C(F)(F)F)c2cc(O)c(O)cc2o1 | >10 |
